Assay outcomes deposited in PubChem by several laboratories.
FID counter = displaces DNA intercalator in HCV helicase counter-screen; DNA fluorescent intercalator displacement, fluorescence; AID 1845; 0.17% of 290,000 active; inhibition, % at 7.9 µM; in the data active means inhibition above about 37%;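 further: 0% = vehicle and 100% = reference compound; higher means more ethidium bromide displaced from hairpin DNA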
IMP-1 inhibitor = blocks Pseudomonas aeruginosa IMP-1 metallo-beta-lactamase | purified IMP-1, nitrocefin hydrolysis, epi-absorbance fluorescence | inhibition, % at 5.6 µM | 0.45% of 290,000 active;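 active means inhibition above the mean plus 3 SD of all compounds in the same screening run, cut at about 4.5% in these data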;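 further: 0% = IMP-1 with DMSO and 100% = DMSO wells lacking enzyme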
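Test system: recombinant IMP-1 enzyme, purified / Medium: HEPES buffer pH 7.1 with ZnSO4 and Brij 35 / Doses: single dose, 5.6 µM / Times: 25 °C, 15 min preincubation, 25 min reaction / Detection: Epi-absorbance via hydrolysed-nitrocefin quenching of white-plate fluorescence, 480/530 nm, EDTA stop / Evaluation: percent inhibition from optical density relative to buffer-blank wells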
VIM-2 inhibitor = blocks Pseudomonas aeruginosa VIM-2 metallo-beta-lactamase; purified VIM-2, nitrocefin hydrolysis, epi-absorbance fluorescence; inhibition, % at 5.6 µM; 0.89% of 290,000 active;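 active means inhibition above the mean of all tested compounds plus 3 SD, cutoff set per screening run, cut at about 7.5% in these data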;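 further: red hydrolysis product quenches plate fluorescence so inhibitors raise well fluorescence; 0% = enzyme with DMSO and 100% = DMSO without enzyme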
PvdQ inh = blocks Pseudomonas aeruginosa PvdQ acylase activity; purified PvdQ acylase, fluorescence plate reader; inhibition, % at 10 µM; 0.063% of 340,000 active; AID 488965; in the data active means inhibition above about 30%, passing the limit was not always enough;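 further: 0% = vehicle neutral wells and 100% = reference inhibitor wells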
RAD54 inh = blocks human RAD54 Holliday junction branch migration. FAM/BHQ fluorescence. 0.14% of 360,000 active. AID 602329. inhibition, % at 10.4 µM. Q92698;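 active means mean normalized replicate activity at least 40 and at least half of replicates scoring 40 or more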;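 further: 0% = median of neutral control wells and 100% = median of positive control wells; inhibitors cause a drop in the FAM fluorescence signal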
Target sequence (Q92698 whole entry, looked up): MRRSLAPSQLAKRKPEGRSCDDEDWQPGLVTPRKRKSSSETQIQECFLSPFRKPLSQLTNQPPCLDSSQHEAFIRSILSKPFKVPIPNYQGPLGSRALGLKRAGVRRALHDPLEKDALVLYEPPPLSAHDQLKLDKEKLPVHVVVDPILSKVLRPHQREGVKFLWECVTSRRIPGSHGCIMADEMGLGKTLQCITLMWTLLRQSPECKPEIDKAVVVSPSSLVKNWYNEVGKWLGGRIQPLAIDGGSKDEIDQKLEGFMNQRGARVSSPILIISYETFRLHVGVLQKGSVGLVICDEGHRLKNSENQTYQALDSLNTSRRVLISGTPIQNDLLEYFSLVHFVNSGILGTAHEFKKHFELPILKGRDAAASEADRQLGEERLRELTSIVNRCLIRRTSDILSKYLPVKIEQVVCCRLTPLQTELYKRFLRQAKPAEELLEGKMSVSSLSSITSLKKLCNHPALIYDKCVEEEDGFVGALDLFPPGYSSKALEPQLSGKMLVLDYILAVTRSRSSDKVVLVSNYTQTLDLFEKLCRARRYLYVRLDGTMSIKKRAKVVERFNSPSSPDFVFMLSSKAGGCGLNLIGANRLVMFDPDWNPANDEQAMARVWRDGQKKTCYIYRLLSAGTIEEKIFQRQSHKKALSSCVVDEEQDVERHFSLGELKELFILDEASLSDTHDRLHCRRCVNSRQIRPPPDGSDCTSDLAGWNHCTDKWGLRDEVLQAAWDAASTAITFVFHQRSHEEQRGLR
VIM-2 inh confirm = VIM-2 inhibition, confirmation assay | inhibition, % at 5.6 µM | purified VIM-2 enzyme, nitrocefin absorbance | 73% of 200 active | shares compounds with IMP-1 inhibitor; in the data active means inhibition above about 8%;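 further: 0% = enzyme with vehicle and 100% = no enzyme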
TEM-1 counter = blocks E. coli TEM-1 beta-lactamase, VIM-2 IMP-1 counter-screen. shares compounds with IMP-1 inhibitor. nitrocefin absorbance inhibition. inhibition, % at 5.6 µM. 50% of 200 active. AID 2184; in the data active means inhibition above about 0.66%
IMP-1 confirm = confirmation of P. aeruginosa IMP-1 metallo-beta-lactamase inhibitors. inhibition, % at 5.6 µM. purified IMP-1 enzyme, absorbance substrate hydrolysis. 60% of 200 active. shares compounds with IMP-1 inhibitor; in the data active means inhibition above about 4.9%;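 further: 0% = enzyme with vehicle and 100% = vehicle without enzyme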
An asterisk follows results filed as active; i = inactive; / = no result shown; + = active, no number. In the library only some 1% were active in any assay of this set; here they are far more common.

SMILES	FID counter	IMP-1 inhibitor	VIM-2 inhibitor	PvdQ inh	RAD54 inh	VIM-2 inh confirm	TEM-1 counter	IMP-1 confirm
Cc1n[nH]c(C)c1N1C(=O)c2cccc3c(N4CCCCCC4)ccc(c23)C1=O	-41	16*	20*	0	-469	27*	21*	9.3*
CCN(CC)c1ccc2cc(C(=O)NCc3ccc(F)cc3)c(=N)oc2c1	-7	21*	8	-21	-58	17*	26*	13*
O=C(O)CCCN1C(=O)/C(=C/C=C/c2ccco2)SC1=S	-9	10*	7	-4	/	-1	-4	-3
CC(C)NC(=O)N(C)C[C@H]1Oc2c(NS(=O)(=O)c3ccccc3)cccc2C(=O)N([C@@H](C)CO)C[C@@H]1C	/	/	/	/	-13	/	/	/
O=C1c2cccc3c(O)ccc(c23)C(=O)N1Cc1ccco1	-11	21*	18*	20	-306	31*	38*	28*
CNC[C@H]1OCCCC[C@@H](C)Oc2ccc(NC(=O)Nc3ccccc3)cc2C(=O)N([C@@H](C)CO)C[C@@H]1C	/	/	/	/	-6	/	/	/
Cc1ccc2c(c1)c(/C=C/c1cc[n+](C)cc1)c(C)n2C	-41	8.4*	26*	-7	i	31*	-2	3
CCN1[C@@H]2Cn3c(ccc(-c4ccncc4)c3=O)[C@H]1[C@@H](C(=O)Nc1ccccc1)[C@@H]2CO	/	/	/	/	-25	/	/	/
COc1cccc(C2Nc3ccc4ccccc4c3C3=C2C(=O)CC(C)(C)C3)c1OCC(=O)O (stereo not given)	-33	11*	9.5*	-9	-6	8.1*	-1	4
O=C1C2C(c3ccccc3)C=CC(c3ccccc3)C2C(=O)N1c1ccccn1 (stereo not given)	-40	75*	26*	4	/	12*	-5	37*
Cc1noc(C)c1S(=O)(=O)N(C)C[C@@H]1Oc2ccc(NC(=O)Nc3ccc4c(c3)OCO4)cc2C(=O)N([C@@H](C)CO)C[C@@H]1C	/	/	/	/	-4	/	/	/
CCOc1cc2c(cc1/C=C/c1noc(C)c1[N+](=O)[O-])OC(C)C2 (stereo not given)	-1	13*	17*	-9	-3	20*	30*	18*
CCCCC(Sc1nc(N)c(NC(=O)c2ccco2)c(=O)[nH]1)C(=O)O (stereo not given)	-5	12*	12*	-16	11	25*	1.7*	36*
COc1c(C=O)cc2c3c1CCCN3CCC2	-4	-2	-1	-1	-2	/	/	/
Cc1cc(C)n2nc3nc4c(cc3c2n1)CCCC4	8	5.0*	11*	-12	-15	15*	-1	-1
CCCc1cn(CC[C@H]2CC[C@H](NC(=O)C3CCCCC3)[C@H](CO)O2)nn1	/	/	/	/	-3	/	/	/
CNc1nc(-c2c[nH]c3ccccc23)cs1	5	-4	-5	11	5	/	/	/
Cn1cc(/C=C/c2cc[n+](C)cc2)c2cc(Cl)ccc21	19	5.8*	13*	-10	-344	22*	2.8*	4
O=C(CCCN1C(=O)S/C(=C/C=C/c2ccccc2)C1=O)Nc1ccc(C(=O)O)cc1	-38	-3	-2	3	13	/	/	/
CC1CCCN(C(=O)c2cc3c(=O)n4ccccc4nc3s2)C1 (stereo not given)	-26	-2	4	9	6	/	/	/
O=C(c1ccccc1)c1c2c(cc3sc4ccccc4[n+]13)-c1cccc3cccc-2c13	53*	10*	16*	-7	105*	11*	-3	-1
N#Cc1cc(Cl)c(N2CCOCC2)cc1C#N	-7	-3	-3	-5	6	/	/	/
C=CCNc1nc(NC(C)(C)CO)nc(OC)n1	-4	-4	-2	-8	4	/	/	/
Cc1cc(=O)oc2cc(NC(=O)C(C)Oc3ccc(F)cc3)ccc12 (stereo not given)	/	/	/	-9	1	/	/	/
C[C@@H]1CN([C@@H](C)CO)S(=O)(=O)c2ccc(C3=CCCCC3)cc2O[C@H]1CN(C)C(=O)CN(C)C	/	/	/	/	-7	/	/	/
SMILES	FID counter	IMP-1 inhibitor	VIM-2 inhibitor	PvdQ inh	RAD54 inh	VIM-2 inh confirm	TEM-1 counter	IMP-1 confirm
CN(C)/C=C1\C=C2C(=O)c3ccccc3N2C1=O	-1	21*	20*	-11	/	134*	+	119*
COCC(=O)Nc1ccc2c(c1)OC[C@@H](C)N(C(=O)c1ccccc1)C[C@@H](C)[C@H](OC)CN(C)C2=O	/	/	/	/	7	/	/	/
CN1C(=O)c2cc(NC(=O)Cc3cccs3)ccc2OC[C@H]2O[C@H](CC(=O)NCC3CC3)CC[C@@H]21	/	/	/	/	-13	/	/	/
O=C(C[C@H]1CC[C@@H](NC(=O)CC2CC2)[C@@H](CO)O1)NCc1ccc(Cl)cc1	/	/	/	/	6	/	/	/
COc1ccc(Cl)cc1C(=O)Nc1cccc(-c2ccc3nncn3n2)c1	-16	23*	26*	8	/	34*	3.0*	11*
CC(c1ccccc1)n1c(-c2ccccc2F)n[nH]c1=S (stereo not given)	-16	6.4*	9.1*	-10	-1	11*	-4	2
CNC[C@H]1Oc2ccc(NC(=O)NC(C)C)cc2C(=O)N([C@@H](C)CO)C[C@@H]1C	/	/	/	/	-1	/	/	/
O=C(Nc1ccc2oc(-c3ccccc3F)nc2c1)c1ccc([N+](=O)[O-])o1	2	41*	12*	13	-2	8.5*	7.1*	24*
CCc1c(C)c(C#N)c2nc3ccccc3n2c1NCCOC	-20	-2	5	8	-14	/	/	/
C[C@H]1CN([C@@H](C)CO)C(=O)c2cc(C3=CCCCC3)cnc2O[C@@H]1CN(C)C(=O)c1ccc2c(c1)OCO2	/	/	/	/	-7	/	/	/
CNc1ccc2c3c(cccc13)C(=O)N(C)C2=O	-9	44*	50*	-10	/	76*	87*	59*
CO[C@H]1CN(C)C(=O)c2ccc(NC(C)=O)cc2OC[C@@H](C)N(C(=O)C2CCC2)C[C@H]1C	/	/	/	/	5	/	/	/
Cc1ccc(NC(=O)c2ccc3c(=O)n4c(nc3c2)CCCCC4)cc1F	-20	-2	1	-16	-6	/	/	/
CC(=O)OCCn1c2nc(=O)[nH]c(=O)c-2nc2cc(C)c(C)cc21	13	10*	33*	1	i	43*	112*	37*
O=C(O)C[C@H]1C[C@H]2c3cc(NC(=O)NC4CCCC4)ccc3O[C@H]2[C@H](CO)O1	/	/	/	/	-18	/	/	/
CN1/C(=C\C=C2/SC(=S)N(CC(=O)O)C2=O)C(C)(C)c2ccccc21	-244	17*	11*	3	/	23*	21*	21*
N=C1/C(=C\c2coc3ccc(O)cc3c2=O)C(=O)N=C2SC=CN12	-3	11*	9.9*	1	/	17*	8.0*	14*
